Screens (PubChem BioAssay)
This is one part of a sample in which hits are shown more often than they occur.
INS-1E rescue – INS-1E beta cell protection from cytokine death. INS-1E cytokine-induced death, ATP luminescence, 48 h; normalised: neutral wells 0, positive control 100. protection from cytokine-induced ATP loss, % at 10 µM. AID 488910. 20,000 compounds, 0.1% hits;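 active = mean replicate protection from cytokine-induced ATP loss at least 50% and at least 75% of replicates each reaching 50%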
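assay system = INS-1E rat insulinoma cells | amount = 8000 cells per well | medium = phenol-red-free RPMI with 5% fetal bovine serum | doses = one compound concentration, pin transfer | timing = 48 h cytokine plus compound treatment, 10 min reagent incubation | also added = IL-1β, TNF-α and IFN-γ cytokine mix | signal = CellTiter-Glo luminescence measuring cellular ATP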
A1 apoptosis 2 – blocks A1, raising caspase activity. MEF A1-2A-BIM cells, caspase-Glo luminescence, 3 h; percent of clofoctol response, DMSO zero. caspase activation, % (concentration not given with the values). 24,000 tested, under 10 active. AID 2465; in the data active = caspase activation above about 5.9%
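Material: mouse embryonic fibroblasts co-expressing A1 and BIM (A1-2A-BIM), primed for A1 dependence / Quantity: 2500 cells/well / Buffer or medium: RPMI-1640 growth medium with 10% FBS / Doses: 50 nL compound per well, pinned / Schedule: 3 h compound exposure at 37 °C / Signal: Caspase-Glo luminescence (DEVD substrate) / Measure: Caspase-3/7 activation, seen as rise in luminescence signal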
T cruzi HTS – intracellular Trypanosoma cruzi inhibition | 22,000 compounds, 4.9% hits | intracellular Trypanosoma cruzi in host cells, plate reader | AID 651903 | activity score (inhibition), % at 5.01 µM; in the data active = activity score above about 55%;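 also: parasites and compound incubated about four days before reading; 0% = median of neutral control wells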
* = called active by the depositor; · = not tested or not shown.

SMILES | INS-1E rescue | A1 apoptosis 2 | T cruzi HTS
COc1ccc(S(=O)(=O)N(C)C[C@H]2Oc3c(NC(=O)c4nc5ccccc5s4)cccc3C(=O)N([C@@H](C)CO)C[C@@H]2C)cc1 | -11 | · | 63*
C[C@@H]1CCCCO[C@@H](CN(C)Cc2ccc(Cl)c(Cl)c2)[C@@H](C)CN([C@@H](C)CO)C(=O)c2cc(NC(=O)Nc3cccc4ccccc34)ccc2O1 | · | 1 | ·
C[C@@H]1CN([C@H](C)CO)C(=O)c2cc(NC(=O)Nc3ccc(C(F)(F)F)cc3)ccc2O[C@@H]1CN(C)CC1CCCCC1 | -7 | · | 48
C[C@@H]1CN([C@@H](C)CO)C(=O)c2cc(NC(=O)Nc3ccc(C(F)(F)F)cc3)ccc2O[C@@H]1CN(C)CC1CCCCC1 | -60 | 1 | 70*
COc1ccc(NC(=O)Nc2ccc3c(c2)C(=O)N([C@H](C)CO)C[C@@H](C)[C@@H](CN(C)CC2CCCCC2)OCCCC[C@@H](C)O3)cc1 | · | 0 | ·
C[C@@H]1CCCCO[C@H](CN(C)Cc2ccc(Cl)c(Cl)c2)[C@H](C)CN([C@@H](C)CO)C(=O)c2cc(NC(=O)Nc3ccc4c(c3)OCO4)ccc2O1 | · | -2 | ·
C[C@H](CO)N1C[C@H](C)[C@H](CN(C)S(=O)(=O)c2ccc(Cl)cc2)Oc2ccc(NS(=O)(=O)c3ccc(F)cc3)cc2C1=O | -16 | 1 | 63*
C[C@@H]1CN([C@@H](C)CO)C(=O)c2cccc(NC(=O)Nc3ccc4c(c3)OCO4)c2O[C@@H]1CN(C)Cc1ccc(C(=O)Nc2ccccc2N)cc1 | 22 | 0 | 54
C[C@@H]1CN([C@@H](C)CO)C(=O)c2cccc(NC(=O)Nc3ccc(F)cc3)c2O[C@H]1CN(C)C(=O)Nc1ccc2c(c1)OCO2 | -3 | · | 4
C[C@H]1CN([C@@H](C)CO)C(=O)Cc2cc(NC(=O)Cc3cn(C)c4ccccc34)ccc2O[C@H]1CN(C)Cc1ccc(-c2ccccc2)cc1 | -38 | -1 | 43
C[C@H]1CN([C@@H](C)CO)C(=O)c2cc(NC(=O)NC3CCCCC3)ccc2O[C@H]1CN(C)Cc1ccc2c(c1)OCO2 | 5 | 0 | 58*
Cc1ccc(S(=O)(=O)Nc2ccc3c(c2)CC(=O)N([C@@H](C)CO)C[C@@H](C)[C@@H](CN(C)Cc2ccc(Oc4ccccc4)cc2)O3)cc1 | -19 | · | 70*
C[C@H](CO)N1C[C@H](C)[C@@H](CN(C)Cc2ccc(Cl)c(Cl)c2)Oc2ccc(NS(=O)(=O)c3ccc(Cl)cc3)cc2CC1=O | · | 0 | ·
C[C@H](CO)N1C[C@H](C)[C@H](CN(C)Cc2ccc(-c3ccccc3)cc2)Oc2c(NC(=O)C3CC3)cccc2C1=O | -25 | 2 | -13
C[C@@H]1CN([C@H](C)CO)C(=O)c2cccc(NC(=O)Nc3ccc(C(F)(F)F)cc3)c2O[C@@H]1CN(C)C(=O)Nc1ccc2c(c1)OCO2 | -36 | 0 | 44
CC(C)NC(=O)N(C)C[C@H]1Oc2ccc(NS(=O)(=O)c3cn(C)cn3)cc2C(=O)N([C@H](C)CO)C[C@H]1C | 5 | · | 7
Cc1noc(C)c1S(=O)(=O)Nc1ccc2c(c1)C(=O)N([C@H](C)CO)C[C@H](C)[C@H](CN(C)C(=O)Nc1ccc(C(F)(F)F)cc1)OCCCC[C@@H](C)O2 | 4 | · | 58*
Cc1noc(C)c1NC(=O)N(C)C[C@H]1Oc2ccc(NC(=O)Cc3ccccc3)cc2CC(=O)N([C@@H](C)CO)C[C@H]1C | 7 | · | -3
COc1ccc(/C=N/NC(=O)c2ccccn2)cc1O | -6 | -10 | -21
C[C@H]1CN([C@@H](C)CO)C(=O)Cc2cc(NC(=O)Cc3cn(C)c4ccccc34)ccc2O[C@H]1CN(C)Cc1ccc(C(F)(F)F)cc1 | -52 | 2 | 75*
CCCCN(CCCC)c1ccc(/C=N/NC(=O)c2ccccn2)cc1 | -1 | · | 52
C[C@@H]1CN([C@@H](C)CO)C(=O)c2cccc(NC(=O)c3cnccn3)c2O[C@@H]1CN(C)Cc1ccc(C(=O)Nc2ccccc2N)cc1 | 35 | · | 72*
Cc1noc(C)c1S(=O)(=O)Nc1ccc2c(c1)C(=O)N([C@@H](C)CO)C[C@@H](C)[C@@H](CN(C)Cc1ccc(Cl)c(Cl)c1)O2 | -4 | · | 50
CC(C)NC(=O)N(C)C[C@H]1Oc2c(NC(=O)Nc3cccc4ccccc34)cccc2C(=O)N([C@H](C)CO)C[C@H]1C | 11 | · | 3
